{
  "source": "ChEMBL document CHEMBL1122071",
  "about": "“Avermectin acyl derivatives with anthelmintic activity” (1982)",
  "assay_type_in_all_cases": "functional",
  "key": {"[1]": {"tested_on": "Trichostrongylus colubriformis", "test": "Minimal dose necessary to eliminate > 83% of Trichostrongylus colubriformis infection in gerbils"}, "[2]": {"tested_on": "Trichostrongylus axei", "test": "Anthelmintic efficacy against Trichostrongylus axei (T.a) in sheep at dose of 0.25 mg/kg administered orally; 20-59%", "summary_of_the_method": "(§1)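 Lambs experimentally infected with mixed gastrointestinal nematodes (H. contortus, O. circumcincta, T. axei, T. colubriformis, C. oncophora, Oe. columbianum) were dosed orally, 1–3 sheep per dose. An untreated infected group of 6 was included, with worm burdens given as the geometric mean number of worms per lamb. Efficacy was scored against adult and, where listed, EL4 stages.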"}, "[3]": {"tested_on": "Trichostrongylus colubriformis", "test": "Anthelmintic efficacy against Trichostrongylus colubriformis (T.c) in sheep at dose of 0.25 mg/kg administered orally; 60-89%", "summary_of_the_method": "as §1"}, "[4]": {"tested_on": "Oesophagostomum columbianum", "test": "Anthelmintic efficacy against Oseophagostomum columbianum (Oe. c) in sheep at dose of 0.25 mg/kg administered orally", "settings": "route oral", "summary_of_the_method": "as §1"}, "[5]": {"tested_on": "Teladorsagia circumcincta", "test": "Anthelmintic efficacy against adult Ostertagia circumcincta (O. c) in sheep at dose of 0.25 mg/kg administered orally; 60-89%", "summary_of_the_method": "as §1"}, "[6]": {"tested_on": "Cooperia oncophora", "test": "Anthelmintic efficacy against adult Cooperia oncopphora (C.o) in sheep at dose of 0.25 mg/kg administered orally; 60-89%", "summary_of_the_method": "as §1"}, "[7]": {"tested_on": "Haemonchus contortus", "test": "Anthelmintic efficacy against adult Haemonchus contortus (H.c) in sheep at dose of 0.25 mg/kg administered orally", "settings": "route oral", "summary_of_the_method": "as §1"}, "[8]": {"tested_on": "Trichostrongylus colubriformis", "test": "Anthelmintic efficacy against Trichostrongylus colubriformis (T.c) in sheep at dose of 0.025 mg/kg administered orally; 0-19%", "summary_of_the_method": "as §1"}, "[9]": {"tested_on": "Cooperia oncophora", "test": "Anthelmintic efficacy against adult Cooperia oncopphora (C.o) in sheep at dose of 0.025 mg/kg administered orally; 0-19%", "summary_of_the_method": "as §1"}, "[10]": {"tested_on": "Teladorsagia circumcincta", "test": "Anthelmintic efficacy against adult Ostertagia circumcincta (O. c) in sheep at dose of 0.025 mg/kg administered orally; 60-89%", "summary_of_the_method": "as §1"}, "[11]": {"tested_on": "Trichostrongylus axei", "test": "Anthelmintic efficacy against Trichostrongylus axei (T.a) in sheep at dose of 0.1 mg/kg administered orally", "settings": "route oral", "summary_of_the_method": "as §1"}, "[12]": {"tested_on": "Cooperia oncophora", "test": "Anthelmintic efficacy against immature (EL4) Cooperia oncopphora (C.o) in sheep at dose of 0.1 mg/kg administered orally; 20-59%"}, "[13]": {"tested_on": "Haemonchus contortus", "test": "Anthelmintic efficacy against immature (EL4) Haemonchus contortus (H.c) in sheep at dose of 0.1 mg/kg administered orally", "settings": "route oral", "summary_of_the_method": "(§2)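 Lambs were experimentally infected with mixed gastrointestinal nematodes: Haemonchus contortus, Ostertagia circumcincta, Trichostrongylus axei, T. colubriformis, Cooperia oncophora and Oesophagostomum columbianum. Dosing was oral, in mg/kg, with 3 sheep per dose group. An untreated infected group of 6 sheep served as reference, with worm burdens given as the geometric mean per lamb. Immature (EL4) and adult worms were scored separately.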"}, "[14]": {"tested_on": "Oesophagostomum columbianum", "test": "Anthelmintic efficacy against Oseophagostomum columbianum (Oe. c) in sheep at dose of 0.025 mg/kg administered orally; 60-89%", "summary_of_the_method": "as §1"}, "[15]": {"tested_on": "Haemonchus contortus", "test": "Anthelmintic efficacy against adult Haemonchus contortus (H.c) in sheep at dose of 0.025 mg/kg administered orally; 0-19%", "summary_of_the_method": "as §1"}, "[16]": {"tested_on": "Haemonchus contortus", "test": "Anthelmintic efficacy against immature (EL4) Haemonchus contortus (H.c) in sheep at dose of 0.025 mg/kg administered orally; 20-59%"}, "[17]": {"tested_on": "Oesophagostomum columbianum", "test": "Anthelmintic efficacy against Oseophagostomum columbianum (Oe. c) in sheep at dose of 0.1 mg/kg administered orally", "settings": "route oral", "summary_of_the_method": "as §1"}, "[18]": {"tested_on": "Haemonchus contortus", "test": "Anthelmintic efficacy against adult Haemonchus contortus (H.c) in sheep at dose of 0.1 mg/kg administered orally", "settings": "route oral", "summary_of_the_method": "as §1"}, "[19]": {"tested_on": "Haemonchus contortus", "test": "Anthelmintic efficacy against adult Haemonchus contortus (H.c) in sheep at dose of 0.05 mg/kg administered orally; 60-89%", "summary_of_the_method": "as §1"}, "[20]": {"tested_on": "Trichostrongylus colubriformis", "test": "Anthelmintic efficacy against Trichostrongylus colubriformis (T.c) in sheep at dose of 0.1 mg/kg administered orally", "settings": "route oral", "summary_of_the_method": "as §2"}, "[21]": {"tested_on": "Teladorsagia circumcincta", "test": "Anthelmintic efficacy against immature (EL4) Ostertagia circumcincta (O. c) in sheep at dose of 0.05 mg/kg administered orally; 0-19%"}, "[22]": {"tested_on": "Trichostrongylus axei", "test": "Anthelmintic efficacy against Trichostrongylus axei (T.a) in sheep at dose of 0.05 mg/kg administered orally; 60-89%", "summary_of_the_method": "as §1"}, "[23]": {"tested_on": "Cooperia oncophora", "test": "Anthelmintic efficacy against adult Cooperia oncopphora (C.o) in sheep at dose of 0.05 mg/kg administered orally; 0-19%", "summary_of_the_method": "as §1"}, "[24]": {"tested_on": "Oesophagostomum columbianum", "test": "Anthelmintic efficacy against Oseophagostomum columbianum (Oe. c) in sheep at dose of 0.05 mg/kg administered orally; 60-89%", "summary_of_the_method": "as §1"}, "[25]": {"tested_on": "Teladorsagia circumcincta", "test": "Anthelmintic efficacy against adult Ostertagia circumcincta (O. c) in sheep at dose of 0.05 mg/kg administered orally; 60-89%", "summary_of_the_method": "as §1"}, "[26]": {"tested_on": "Teladorsagia circumcincta", "test": "Anthelmintic efficacy against adult Ostertagia circumcincta (O. c) in sheep at dose of 0.1 mg/kg administered orally", "settings": "route oral", "summary_of_the_method": "as §1"}, "[27]": {"tested_on": "Trichostrongylus axei", "test": "Anthelmintic efficacy against Trichostrongylus axei (T.a) in sheep at dose of 0.025 mg/kg administered orally; 0-19%", "summary_of_the_method": "as §1"}, "[28]": {"tested_on": "Trichostrongylus colubriformis", "test": "Anthelmintic efficacy against Trichostrongylus colubriformis (T.c) in sheep at dose of 0.05 mg/kg administered orally; 60-89%", "summary_of_the_method": "as §1"}, "[29]": {"tested_on": "Teladorsagia circumcincta", "test": "Anthelmintic efficacy against immature (EL4) Ostertagia circumcincta (O. c) in sheep at dose of 0.1 mg/kg administered orally; 0-19"}, "[30]": {"tested_on": "Cooperia oncophora", "test": "Anthelmintic efficacy against adult Cooperia oncopphora (C.o) in sheep at dose of 0.1 mg/kg administered orally; 0-19%", "summary_of_the_method": "as §1"}, "[31]": {"tested_on": "Cooperia oncophora", "test": "Anthelmintic efficacy against immature (EL4) Cooperia oncopphora (C.o) in sheep at dose of 0.05 mg/kg administered orally; 20-59%"}, "[32]": {"tested_on": "Teladorsagia circumcincta", "test": "Anthelmintic efficacy against immature (EL4) Ostertagia circumcincta (O. c) in sheep at dose of 0.025 mg/kg administered orally; 0-19%"}, "[33]": {"tested_on": "Cooperia oncophora", "test": "Anthelmintic efficacy against immature (EL4) Cooperia oncopphora (C.o) in sheep at dose of 0.025 mg/kg administered orally; 20-59%"}, "[34]": {"tested_on": "Haemonchus contortus", "test": "Anthelmintic efficacy against immature (EL4) Haemonchus contortus (H.c) in sheep at dose of 0.05 mg/kg administered orally; 60-89%"}},
  "data": [
    {"smiles": "CC[C@H](C)[C@H]1O[C@]2(CC(OC(C)=O)[C@@H]1C)C[C@@H]1C[C@@H](C/C=C(\\C)[C@@H](OC3CC(OC)C(OC4CC(OC)C(OC(C)=O)C(C)O4)C(C)O3)[C@@H](C)/C=C/C=C3\\CO[C@@H]4[C@H](OC)C(C)=C[C@@H](C(=O)O1)[C@]34O)O2", "note": "(stereo not given in full)", "values": [
      {"measurement": "Dose", "setting": "[1]", "value": 0.5, "unit": "mg/kg"},
      {"measurement": "Efficacy", "setting": "[2]", "value": 20, "unit": "%"},
      {"measurement": "Efficacy", "setting": "[3]", "value": 60, "unit": "%"},
      {"measurement": "Efficacy", "setting": "[4]", "value": ">90", "unit": "%"},
      {"measurement": "Efficacy", "setting": "[5]", "value": 60, "unit": "%"},
      {"measurement": "Efficacy", "setting": "[6]", "value": 60, "unit": "%"},
      {"measurement": "Efficacy", "setting": "[7]", "value": ">90", "unit": "%"}
    ]},
    {"smiles": "CC[C@H](C)[C@H]1O[C@]2(CC(O)[C@@H]1C)C[C@@H]1C[C@@H](C/C=C(\\C)[C@@H](OC3CC(OC)C(OC4CC(OC)C(O)C(C)O4)C(C)O3)[C@@H](C)/C=C/C=C3\\CO[C@@H]4[C@H](OC)C(C)=C[C@@H](C(=O)O1)[C@]34O)O2", "note": "(stereo not given in full) [AVERMECTIN A2]", "values": [
      {"measurement": "Efficacy", "setting": "[8]", "value": 0, "unit": "%"},
      {"measurement": "Efficacy", "setting": "[9]", "value": 0, "unit": "%"},
      {"measurement": "Efficacy", "setting": "[10]", "value": 60, "unit": "%"},
      {"measurement": "Efficacy", "setting": "[11]", "value": ">90", "unit": "%"},
      {"measurement": "Efficacy", "setting": "[12]", "value": 20, "unit": "%"},
      {"measurement": "Efficacy", "setting": "[13]", "value": ">90", "unit": "%"},
      {"measurement": "Efficacy", "setting": "[14]", "value": 60, "unit": "%"},
      {"measurement": "Efficacy", "setting": "[15]", "value": 0, "unit": "%"},
      {"measurement": "Efficacy", "setting": "[16]", "value": 20, "unit": "%"},
      {"measurement": "Efficacy", "setting": "[17]", "value": ">90", "unit": "%"},
      {"measurement": "Dose", "setting": "[1]", "value": 0.05, "unit": "mg/kg"},
      {"measurement": "Efficacy", "setting": "[18]", "value": ">90", "unit": "%"},
      {"measurement": "Efficacy", "setting": "[19]", "value": 60, "unit": "%"},
      {"measurement": "Efficacy", "setting": "[20]", "value": ">90", "unit": "%"},
      {"measurement": "Efficacy", "setting": "[21]", "value": 0, "unit": "%"},
      {"measurement": "Efficacy", "setting": "[22]", "value": 60, "unit": "%"},
      {"measurement": "Efficacy", "setting": "[23]", "value": 0, "unit": "%"},
      {"measurement": "Efficacy", "setting": "[24]", "value": 60, "unit": "%"},
      {"measurement": "Efficacy", "setting": "[25]", "value": 60, "unit": "%"},
      {"measurement": "Efficacy", "setting": "[26]", "value": ">90", "unit": "%"},
      {"measurement": "Efficacy", "setting": "[27]", "value": 0, "unit": "%"},
      {"measurement": "Efficacy", "setting": "[28]", "value": 60, "unit": "%"},
      {"measurement": "Efficacy", "setting": "[29]", "value": 0, "unit": "%"},
      {"measurement": "Efficacy", "setting": "[30]", "value": 0, "unit": "%"},
      {"measurement": "Efficacy", "setting": "[31]", "value": 20, "unit": "%"},
      {"measurement": "Efficacy", "setting": "[32]", "value": 0, "unit": "%"},
      {"measurement": "Efficacy", "setting": "[33]", "value": 20, "unit": "%"},
      {"measurement": "Efficacy", "setting": "[34]", "value": 60, "unit": "%"}
    ]}
  ]
}
